Laboratory results reported in ChEMBL document CHEMBL4334552, “Discovery of BMS-986260, a Potent, Selective, and Orally Bioavailable TGFβR1 Inhibitor as an Immuno-oncology Agent” (ACS Med Chem Lett, 2020).
Active and inactive are the calls of the source. No cut-off for these calls is given here.

Experiments:
[1] = Cardiovascular toxicity in rat 1 mg/kg, po dosed every 3 days on and 4 days off treatment regime for 1 month; format: organism-based; conditions: in vivo
[2] = Cmax in Sprague Dawley rat at 10 mg/kg, po; format: ADME, organism-based; set-up: dose 10 mg/kg, route oral; conditions: in vivo
In short: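 Male Sprague–Dawley rats, n = 3, given 5 mg/kg iv or 10 mg/kg po as a PEG400 solution.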

MC-38 [3] = assay: (§1) Antitumour activity against mouse MC38 cells allografted in C57Bl/6 mouse assessed as reduction in tumour growth at 3.75 mg/kg, po dosed every 3 days on and 4 days off treatment regime and cotreated with anti-PD1 at 10 mg/kg, ip every 4 days for 3 doses by digital caliper analysis; format: functional, organism-based
In short: (§2)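 MC38 cells (0.1 mL at 1 × 10^7 cells/mL) were implanted subcutaneously in the right flank of C57/BL6 mice. Randomization was at about 100 mm3, typically day 5. Oral dosing ran 3 days on, 4 days off, over 28 days. Anti-PD-1 was given at 10 mg/kg IP every 4 days for three doses, with isotype MOPC-21 IgG1 as control on the same schedule.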

Cytochrome P450 2C19 = Cytochrome P450 2C19 (Homo sapiens, UniProt P33261); assay: Inhibition of recombinant CYP2C19 (unknown origin); format: ADME
Cytochrome P450 2C8 = target: T1, Cytochrome P450 2C8 (Homo sapiens, UniProt P10632); assay: Inhibition of recombinant CYP2C8 (unknown origin); format: ADME
T1 sequence (P10632 whole entry): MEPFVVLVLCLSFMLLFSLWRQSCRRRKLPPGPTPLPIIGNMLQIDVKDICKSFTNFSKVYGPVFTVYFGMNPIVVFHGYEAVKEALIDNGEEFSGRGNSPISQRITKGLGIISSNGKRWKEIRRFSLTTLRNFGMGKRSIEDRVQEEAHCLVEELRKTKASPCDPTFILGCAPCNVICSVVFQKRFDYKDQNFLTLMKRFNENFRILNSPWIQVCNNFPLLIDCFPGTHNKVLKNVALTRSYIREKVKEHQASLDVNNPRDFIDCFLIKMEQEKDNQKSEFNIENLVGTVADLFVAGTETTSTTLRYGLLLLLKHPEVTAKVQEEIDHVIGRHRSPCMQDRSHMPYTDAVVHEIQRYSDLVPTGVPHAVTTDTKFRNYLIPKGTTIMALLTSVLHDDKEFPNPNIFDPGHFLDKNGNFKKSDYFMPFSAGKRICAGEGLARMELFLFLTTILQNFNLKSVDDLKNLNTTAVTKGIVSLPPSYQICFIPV

[4] = Cardiovascular toxicity in dog assessed as aortic pathology at 5 mg/kg, po for 10 days; format: organism-based, Canis lupus familiaris; conditions: in vivo, 240 h
In short: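 Exploratory toxicology studies of 10 days with daily oral dosing in rats and dogs. Cardiovascular findings, including valvulopathy and aortic pathology, were assessed.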

Cytochrome P450 2C9 = Cytochrome P450 2C9 (Homo sapiens, UniProt P11712); assay: Induction of recombinant CYP2C9 (unknown origin) up to 24 microM; format: ADME; conditions: recombinant enzyme
Cytochrome P450 1A2 = target: T2, Cytochrome P450 1A2 (Homo sapiens, UniProt P05177); assay: Inhibition of recombinant CYP1A2 (unknown origin); format: ADME
T2 sequence (P05177 whole entry): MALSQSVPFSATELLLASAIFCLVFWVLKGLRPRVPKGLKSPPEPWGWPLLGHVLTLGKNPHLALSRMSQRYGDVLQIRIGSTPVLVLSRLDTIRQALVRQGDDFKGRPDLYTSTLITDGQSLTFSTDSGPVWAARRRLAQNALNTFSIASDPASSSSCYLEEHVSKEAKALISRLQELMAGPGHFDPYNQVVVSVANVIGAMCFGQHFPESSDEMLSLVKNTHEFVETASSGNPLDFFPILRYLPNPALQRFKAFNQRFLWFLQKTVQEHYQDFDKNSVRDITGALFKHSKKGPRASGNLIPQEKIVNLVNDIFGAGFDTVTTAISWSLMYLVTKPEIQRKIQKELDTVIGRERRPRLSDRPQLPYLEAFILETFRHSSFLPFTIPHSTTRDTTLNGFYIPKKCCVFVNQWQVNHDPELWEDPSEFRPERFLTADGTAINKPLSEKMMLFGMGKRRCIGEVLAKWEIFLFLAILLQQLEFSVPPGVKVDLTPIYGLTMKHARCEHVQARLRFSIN

Cytochrome P450 2D6 = Cytochrome P450 2D6 (Homo sapiens, UniProt P10635); assay: Induction of recombinant CYP2D6 (unknown origin) up to 24 microM; format: ADME; conditions: recombinant enzyme
[5] = Oral bioavailability in Sprague Dawley rat at 10 mg/kg; format: ADME, organism-based; conditions: in vivo
In short: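 Male Sprague–Dawley rats (n = 3) received a PEG400 solution iv at 5 mg/kg and po at 10 mg/kg.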

[6] = MRT in Beagle dog at 1 mg/kg, iv; format: ADME, organism-based, Canis lupus familiaris; conditions: in vivo
In short: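 Male Beagle dogs (n = 2) were pretreated with pentagastrin and dosed iv at 1 mg/kg and po at 5 mg/kg. The oral vehicle was 5% ethanol, 45% PEG400 and 50% 25 mM acetate buffer pH 4.0. The iv vehicle was 5:45:50 EtOH/PEG400/saline at 1 mL/kg.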

MC-38 [7] = assay: as §1, with “doses measured for ten doubling times after cessation of treatment” for “doses”; format: functional, organism-based; in short: as §2
4T1 = assay: Inhibition of metastasis in mouse 4T1 cells allografted in Balb/C mouse at 3.75 to 7.5 mg/kg, po qd for 28 days cotreated with anti-PD1 at 10 mg/kg, ip every 4 days for 3 doses by India ink/Fekete's solution based staining; format: functional, organism-based
[8] = Half life in rat liver microsomes in presence of UGT/UDPGA; format: ADME, Microsome
[9] = Tmax in Balb/C mouse at 10 mg/kg, po; format: ADME, organism-based; conditions: in vivo
In short: (§3)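 Male Balb/C mice (n = 3) dosed iv at 5 mg/kg and po at 10 mg/kg. Vehicle was 70% 25 mM acetate buffer pH 4.0, 5% ethanol and 25% PEG 400.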

TGF-beta receptor type-2 = TGF-beta receptor type-2 (Homo sapiens, UniProt P37173); assay: Inhibition of wild type His-tagged TGFBR2 kinase domain (unknown origin) incubated for 1 hr by HTRF analysis
[10] = Half life in human liver microsomes in presence of UGT/UDPGA; format: ADME, Microsome
TGF-beta receptor type-1 = TGF-beta receptor type-1 (Homo sapiens, UniProt P36897, T204D); assay: Inhibition of His-tagged TGFBR1 kinase domain T204D mutant (unknown origin) incubated for 1 hr by HTRF analysis
[11] = Half life in dog liver microsomes in presence of NADPH; format: ADME, Canis lupus familiaris, Microsome
[12] = Total AUC in Balb/C mouse at 5 mg/kg, iv; format: ADME, organism-based; set-up: dose 5 mg/kg, route intravenous, time AUCmax; conditions: in vivo; in short: as §3
MC-38 [13] = assay: Antitumour activity against mouse MC38 cells allografted in C57Bl/6 mouse assessed as reduction in tumour growth at 3.75 to 15 mg/kg, po qd for 28 days cotreated with anti-PD1 at 10 mg/kg, ip every 4 days for 3 doses measured for ten doubling times after cessation of treatment by digital caliper analysis; format: functional, organism-based
In short: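 C57/BL6 mice received 0.1 mL of MC38 cells (1 × 10^7 cells/mL) subcutaneously in the right flank. Mice were randomized at about 100 mm3, typically day 5. Oral dosing was once daily for 28 days at 3.75, 7.5 or 15 mg/kg. Anti-PD-1 was given at 10 mg/kg IP every 4 days for three doses. Isotype IgG1 MOPC-21 served as control on the same schedule.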

Cytochrome P450 2C19, sequence (P33261 whole entry): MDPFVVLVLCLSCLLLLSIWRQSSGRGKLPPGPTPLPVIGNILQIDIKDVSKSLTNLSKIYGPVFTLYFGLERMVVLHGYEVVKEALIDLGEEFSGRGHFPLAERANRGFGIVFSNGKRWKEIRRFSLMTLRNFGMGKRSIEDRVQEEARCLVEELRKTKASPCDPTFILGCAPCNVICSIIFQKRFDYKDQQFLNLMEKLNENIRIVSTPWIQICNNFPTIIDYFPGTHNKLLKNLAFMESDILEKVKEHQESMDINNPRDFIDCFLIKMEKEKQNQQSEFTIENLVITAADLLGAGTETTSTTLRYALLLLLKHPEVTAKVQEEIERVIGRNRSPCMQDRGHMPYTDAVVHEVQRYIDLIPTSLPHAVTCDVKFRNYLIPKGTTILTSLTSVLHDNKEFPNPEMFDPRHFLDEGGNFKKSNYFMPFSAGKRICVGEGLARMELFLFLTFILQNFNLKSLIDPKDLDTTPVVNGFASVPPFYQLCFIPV
TGF-beta receptor type-2, sequence (P37173 whole entry, the tested form may be a part): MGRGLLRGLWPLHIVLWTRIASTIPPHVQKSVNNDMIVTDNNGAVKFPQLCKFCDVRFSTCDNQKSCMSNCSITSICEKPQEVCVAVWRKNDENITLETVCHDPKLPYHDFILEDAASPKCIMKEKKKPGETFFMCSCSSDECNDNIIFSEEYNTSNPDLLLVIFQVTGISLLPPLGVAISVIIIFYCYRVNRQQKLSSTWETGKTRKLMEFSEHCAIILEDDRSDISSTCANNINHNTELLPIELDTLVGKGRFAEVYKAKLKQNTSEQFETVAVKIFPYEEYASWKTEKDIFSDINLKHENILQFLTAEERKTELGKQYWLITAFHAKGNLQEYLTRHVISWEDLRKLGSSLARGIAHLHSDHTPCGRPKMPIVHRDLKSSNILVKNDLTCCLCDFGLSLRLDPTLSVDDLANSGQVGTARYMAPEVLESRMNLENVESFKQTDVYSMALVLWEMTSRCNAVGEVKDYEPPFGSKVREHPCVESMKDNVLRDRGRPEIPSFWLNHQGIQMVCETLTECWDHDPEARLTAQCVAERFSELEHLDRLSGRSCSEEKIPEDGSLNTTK
TGF-beta receptor type-1, sequence (P36897 34-503 T204D limits assumed): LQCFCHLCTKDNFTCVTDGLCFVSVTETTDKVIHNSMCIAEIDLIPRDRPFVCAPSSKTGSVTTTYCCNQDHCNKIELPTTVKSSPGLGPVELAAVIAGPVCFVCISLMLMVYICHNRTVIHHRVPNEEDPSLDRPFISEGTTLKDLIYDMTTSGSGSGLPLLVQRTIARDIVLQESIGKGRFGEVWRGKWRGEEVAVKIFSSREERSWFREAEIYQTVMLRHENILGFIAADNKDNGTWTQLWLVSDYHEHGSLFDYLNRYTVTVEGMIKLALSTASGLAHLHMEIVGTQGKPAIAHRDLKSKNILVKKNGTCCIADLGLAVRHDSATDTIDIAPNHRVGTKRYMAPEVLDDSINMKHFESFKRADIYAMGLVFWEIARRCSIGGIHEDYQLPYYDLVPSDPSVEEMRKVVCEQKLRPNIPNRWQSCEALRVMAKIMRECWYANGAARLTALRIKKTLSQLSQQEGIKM
Cytochrome P450 2C9, sequence (P11712 whole entry): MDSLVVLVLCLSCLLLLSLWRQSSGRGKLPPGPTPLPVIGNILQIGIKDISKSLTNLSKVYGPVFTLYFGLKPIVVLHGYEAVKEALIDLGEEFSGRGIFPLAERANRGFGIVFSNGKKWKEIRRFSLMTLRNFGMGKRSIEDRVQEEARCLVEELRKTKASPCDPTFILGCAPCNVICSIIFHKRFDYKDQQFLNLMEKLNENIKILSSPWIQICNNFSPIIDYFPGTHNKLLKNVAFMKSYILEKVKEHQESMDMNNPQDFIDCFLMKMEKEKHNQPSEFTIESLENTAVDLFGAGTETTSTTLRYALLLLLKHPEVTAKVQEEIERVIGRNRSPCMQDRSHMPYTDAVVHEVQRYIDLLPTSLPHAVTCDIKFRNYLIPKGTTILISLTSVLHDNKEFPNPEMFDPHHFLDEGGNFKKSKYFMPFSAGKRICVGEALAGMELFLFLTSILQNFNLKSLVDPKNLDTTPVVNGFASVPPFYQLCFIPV
Cytochrome P450 2D6, sequence (P10635 whole entry): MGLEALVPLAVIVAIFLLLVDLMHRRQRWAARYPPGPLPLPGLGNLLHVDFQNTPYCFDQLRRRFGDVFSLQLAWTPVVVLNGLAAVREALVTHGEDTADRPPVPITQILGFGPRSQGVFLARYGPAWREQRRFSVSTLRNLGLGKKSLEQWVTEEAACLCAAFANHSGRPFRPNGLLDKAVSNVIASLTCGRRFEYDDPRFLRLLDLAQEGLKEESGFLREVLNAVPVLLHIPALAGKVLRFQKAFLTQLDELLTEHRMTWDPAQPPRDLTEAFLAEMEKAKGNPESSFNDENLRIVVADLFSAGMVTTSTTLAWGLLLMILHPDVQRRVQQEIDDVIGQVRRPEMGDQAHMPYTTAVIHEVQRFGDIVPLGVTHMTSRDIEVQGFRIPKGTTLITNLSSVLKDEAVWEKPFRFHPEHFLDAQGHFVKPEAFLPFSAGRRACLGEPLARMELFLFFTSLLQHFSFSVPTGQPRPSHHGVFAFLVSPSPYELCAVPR

Q: What does the source list for `N#Cc1cnc2ccc(-c3c(-c4ccc(F)c(Cl)c4)ncn3CCO)nn12`?
A: Activity [1]: Non-Toxic; Cmax [2]: 12.7 µM; inhibition (MC-38 [3]): Active; IC50 (Cytochrome P450 2C19): > 20 µM; IC50 (Cytochrome P450 2C8): > 20 µM; Activity [4]: Toxic; Activity (Cytochrome P450 2C9): Not Active; IC50 (Cytochrome P450 1A2): > 20 µM; Activity (Cytochrome P450 2D6): Not Active; bioavailability [5]: > 100%; MRT [6]: 3.1 h; inhibition (MC-38 [7]): Active; inhibition (4T1): Active; half-life [8]: > 2 h; Tmax [9]: 0.3 h; IC50 (TGF-beta receptor type-2): > 15 µM; half-life [10]: > 2 h; IC50 (TGF-beta receptor type-1): 0.0016 µM; half-life [11]: 0.617 h; AUC [12]: 26.3 µM·h; inhibition (MC-38 [13]): Active
